Test results taken from ChEMBL document CHEMBL3612004, “Primaquine-pyrimidine hybrids: synthesis and dual-stage antiplasmodial activity” (Eur J Med Chem, 2015).
Active and inactive are the calls of the source. The calls are words filed in the database; no cut-off is given here.

Legend:
Plasmodium falciparum = assay: Antiplasmodial activity against blood stage of chloroquine-sensitive Plasmodium falciparum NF54 by parasite lactate dehydrogenase assay; assay type: functional, organism-based
How it was run: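 Asexual P. falciparum was kept in continuous culture (modified Trager–Jensen) and read out by parasite lactate dehydrogenase. DMSO stocks were 20 mg/ml, tested as suspensions and diluted 2-fold in complete medium to 10 concentrations. Chloroquine and artesunate served as references. IC50 came from non-linear dose–response fitting; values are the mean of three observations.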

[1] = Cytotoxicity against human HuH7 cells assessed as effect on cell proliferation at 1 to 10 uM by Alamar Blue assay; assay type: cell-based; details: huh-7, 10 µM
How it was run: (§1)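 Huh-7 viability was measured by Alamar Blue in parallel with the 48 h sporozoite infection assay, in RPMI 1640/10% FBS/HEPES medium at 37 °C and 5% CO2. The initial screen tested each compound at […], scoring cell confluence and proliferation.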

Plasmodium berghei [2] = assay: Antiplasmodial activity against liver-stage of Plasmodium berghei expressing firefly luciferase infected in human Huh-7 cells after 48 hrs by bioluminescence assay; assay type: functional, organism-based; details: Huh-7, Liver
How it was run: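 Huh-7 hepatoma cells were grown in RPMI 1640 with 10% FBS, NEAA, glutamine and 10 mM HEPES pH 7, at 37 °C and 5% CO2, and seeded at 1.0 × 10^4 per well the day before. Compound medium went on about 1 h before fresh A. stephensi sporozoites of firefly-luciferase P. berghei, followed by centrifugation at 1700 g for 5 min. Luminescence was read 48 h post-infection, and IC50 came from dose–response.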

[3] = Cytotoxicity against human HuH7 cells assessed as cell viability by Alamar Blue assay; assay type: cell-based, Huh-7; how it was run: as §1
[4] = Selectivity index, ratio of CC50 for human HuH7 cells to IC50 for liver-stage of Plasmodium berghei expressing firefly luciferase infected in human Huh-7 cells; assay type: functional
Plasmodium berghei [5] = assay: Ratio of primaquine IC50 to compound IC50 for liver-stage of Plasmodium berghei expressing firefly luciferase infected in human Huh-7 cells; assay type: functional
Plasmodium berghei [6] = assay: Antiplasmodial activity against Plasmodium berghei ANKA expressing luciferase infected in C57Bl/6J mouse assessed as reduction of liver parasite load at 50 mg/kg, po administered 8 hrs prior to parasite infection measured after 24 hrs; assay type: functional, organism-based; details: in the assay text read “measured after 47 hrs” for “measured after 24 hrs”
How it was run: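 C57Bl/6J mice were inoculated intravenously with 5 × 10^3 luciferase-expressing P. berghei ANKA sporozoites from A. stephensi salivary glands. Drug was given at 50 mg/kg by oral gavage as a sunflower-oil suspension from a DMSO stock, 8 h before, at, and 24 h after infection; controls got vehicle. Livers were homogenized in guanidine thiocyanate denaturing solution 47 h post-infection to quantify parasite load.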

IC50 (Plasmodium falciparum) [µM]	IC50 (Plasmodium berghei [2]) [µM]	SMILES	Activity [1]	CC50 [3] [µM]	Ratio CC50/IC50 [4]	Ratio IC50 (Plasmodium berghei [5])	Activity (Plasmodium berghei [6])
4.32	1.26	CCOC(=O)c1c(C)nc(NCCCC(C)Nc2cc(OC)cc3cccnc23)nc1-c1ccccc1 (stereo unspecified)	Non-toxic	> 100	>79.3	6.7	–
3.28	1.57	CCOC(=O)c1c(C)nc(NCCCC(C)Nc2cc(OC)cc3cccnc23)nc1-c1ccc(OC)cc1 (stereo unspecified)	Non-toxic	> 100	>63.6	–	–
3.43	–	CCOC(=O)c1c(C)nc(NCCCC(C)Nc2cc(OC)cc3cccnc23)nc1-c1ccc(F)cc1 (stereo unspecified)	Non-toxic	–	–	–	–
2	–	COC(=O)c1c(C)nc(NCCCC(C)Nc2cc(OC)cc3cccnc23)nc1C (stereo unspecified)	Non-toxic	–	–	–	–
3.78	1.86	CCOC(=O)c1c(C)nc(NCCCC(C)Nc2cc(OC)cc3cccnc23)nc1C (stereo unspecified)	Non-toxic	61	32.6	–	–

Second part, the molecule before the results:

SMILES	IC50 (Plasmodium falciparum) [µM]	IC50 (Plasmodium berghei [2]) [µM]	Activity [1]	CC50 [3] [µM]	Ratio CC50/IC50 [4]	Ratio IC50 (Plasmodium berghei [5])	Activity (Plasmodium berghei [6])
COc1cc(NC(C)CCCNc2nc(C)c(C(=O)OC(C)C)c(-c3ccccc3)n2)c2ncccc2c1 (stereo unspecified)	4.8	–	Non-toxic	–	–	–	–
C[C@H]1[C@H](OC(=O)CCC(=O)O)O[C@@H]2O[C@@]3(C)CC[C@H]4[C@H](C)CC[C@@H]1[C@@]24OO3 [ARTESUNATE]	0.0044	–	–	–	–	–	–
COc1cc(NC(C)CCCNc2nc(C)c(C(=O)OC(C)C)c(-c3ccccc3[N+](=O)[O-])n2)c2ncccc2c1 (stereo unspecified)	2.79	–	Non-toxic	–	–	–	–
O=C1C(O)=C([C@H]2CC[C@H](c3ccc(Cl)cc3)CC2)C(=O)c2ccccc21 [ATOVAQUONE]	–	0.0018	–	–	–	–	–
COc1cc(NC(C)CCCN)c2ncccc2c1 (stereo unspecified) [PRIMAQUINE]	0.892	8.43	–	–	–	–	–
COc1cc(NC(C)CCCNc2nc(C)c(C(=O)OC(C)C)c(-c3cccc([N+](=O)[O-])c3)n2)c2ncccc2c1 (stereo unspecified)	2.67	1.5	Non-toxic	> 100	>66.6	–	inactive
COc1cc(NC(C)CCCNc2nc(C)c(C(=O)OC(C)C)c(-c3ccc([N+](=O)[O-])cc3)n2)c2ncccc2c1 (stereo unspecified)	1.93	–	Non-toxic	–	–	–	–
